This note sets out measurements from ChEMBL document CHEMBL1132143, “Effect of A-ring modifications on the DNA-binding behavior and cytotoxicity of pyrrolo[2,1-c][1,4]benzodiazepines” (J Med Chem, 1999).

Assay [1] in a line: Tested for cytotoxicity against ADJ/PC6 mouse plasmacytoma. Format: functional, cell-based. The procedure, abridged:
(§1)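 ADJ/PC6 mouse plasmacytoma grown in suspension. Seeded day 0 at 3–5 × 10^4 cells/mL in Dulbecco's medium with 20% horse serum. Log-phase confirmed day 1, then compound added for 72 h at 37 °C. Cells counted day 4 by Coulter counter. IC50 is the dose giving 50% growth inhibition versus solvent controls. Screened 10^-4–10^-11 M in 10-fold steps, <0.05% v/v DMSO.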

The test system of assay [2] is CH1. Briefly: Tested for cytotoxicity against CH1 human ovarian cells. Format: functional, cell-based. The procedure, abridged:
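CH1 human ovarian monolayer, plated day 0 at 100–200 cells per T25 flask in Dulbecco's medium with 10% fetal calf serum and allowed to attach overnight. Compound added day 1 and left continuously at 37 °C. Colonies fixed day 9 in EtOH, stained with methylene blue and counted. IC50 is 50% inhibition versus solvent controls. Range 10^-4–10^-11 M, 10-fold steps.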

Assay [3] has as its system Calf thymus DNA. Nature of the assay: Tested for thermal denaturation against CT-DNA at 0 hours. Format: nucleic-acid assay. To be noted: Bos taurus. A digest of the protocol: (§2)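 CT-DNA (42% G+C) at 100 μM in DNA phosphate with compound at 20 μM (5:1 ratio). Buffer pH 7.00, 10 mM sodium phosphate, 1 mM EDTA, ≤0.6% v/v MeOH. Incubated at 37.0 °C for the stated time. Melted at 1 °C/min from 45 to 98 °C, read at 260 nm. ΔTm is Tm with ligand minus free DNA Tm, MeOH-corrected; mean ± SD of ≥3 runs.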

In assay [4] the test system is Calf thymus DNA. Briefly: Tested for thermal denaturation against CT-DNA at 4 hours. Format: nucleic-acid assay. As to conditions: Bos taurus. The procedure, abridged:
as §2

Assay [5] has as its system L1210. Briefly: Tested for cytotoxicity against L1210 mouse Leukemia cell. Format: functional, cell-based. A digest of the protocol:
(§3)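 L1210 mouse leukemia grown in suspension. Seeded day 0 at 10^4 cells/mL in RPMI 1640 with 10% horse serum. Log phase checked day 1, then compound added for 48 h at 37 °C. Cells counted day 3 by Coulter counter. IC50 is 50% growth inhibition versus solvent-treated controls. Dose range 10^-4–10^-11 M in 10-fold steps, <0.05% v/v DMSO.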

Assay [6] deals with Calf thymus DNA. Briefly: Tested for thermal denaturation against CT-DNA. As to conditions: Bos taurus.
A short description of assay [7]: Tested for cytotoxicity against ADJ/PC6 plasmacytoma. Format: functional, cell-based, Mus musculus. The procedure, abridged:
as §1

The subject of assay [8] is L1210. Nature of the assay: Tested for cytotoxicity against L1210 Leukemia cell. As to conditions: Mus musculus. Format: functional, cell-based. A digest of the protocol:
as §3

Assay [9] relates to Calf thymus DNA. Nature of the assay: Tested for thermal denaturation against CT-DNA at 18 hours. As to conditions: Bos taurus.

Consider `COC(=O)c1c2c(nn1C)C(=O)N1CCC[C@H]1C=N2`, for which the half-inhibitory concentration (IC50) (usually the concentration needed to halve the response being measured) is > 50000 nM in [1], > 100000 nM in [2] and 35000 nM in assay [5]. Moreover, the ΔTm (in general, the shift of the melting midpoint relative to a reference) is 0.2 °C in assay [3], 0.3 °C in assay [4] and 0.5 °C in [6].

With `COc1nc(OC)c2c(n1)C(=O)N1CCC[C@H]1C=N2`, the ΔTm in assay [3] was 0.1 °C; in assay [4], 0.2 °C; in [6], 0.3 °C. The IC50 in assay [5] turned out to be 42000 nM.

Regarding `COc1cc2c(cc1OCCCOCc1ccccc1)N=C[C@@H]1CCCN1C2=O`, the IC50 in assay [7] was 2300 nM; in assay [2], 290 nM; in assay [8] it was 2400 nM. The values for the ΔTm in assay [3], in assay [4] and in assay [9] were 0.2 °C, 0.4 °C and 0.6 °C, respectively.

In assay [2], `CO[C@H]1Nc2nccnc2C(=O)N2CCC[C@@H]12` registered an IC50 of 17000 nM. For the same molecule, the ΔTm in assay [3] was 0.3 °C; in assay [4] it was 0.6 °C; in assay [6], 0.7 °C.

Take `COC(=O)CCOc1cc2c(cc1OC)C(=O)N1CCC[C@H]1C=N2`: in [2], the IC50 was determined as 4400 nM. Besides, the figures for the ΔTm in assay [3], in [4] and in assay [9] were 0.3 °C, 0.5 °C and 0.6 °C, respectively.

For `COc1cc2c(cc1NC(=O)OCc1ccccc1)N=C[C@@H]1CCCN1C2=O`, the half-maximal inhibitory concentration (IC50) in assay [1] stood at 3200 nM; in assay [2] it was 1800 nM; in assay [5], 4500 nM. Moreover, the figures for the ΔTm in [3], in [4] and in assay [6] were 0.1 °C, 0.2 °C and 0.4 °C, respectively.

For `O=C1c2cc3c(cc2N=C[C@@H]2CCCN12)OCO3`, the IC50 in assay [7] came to 1900 nM; in assay [2] it was 260 nM; in assay [8] it was 1500 nM. In addition, the ΔTm was determined as 0.1 °C in assay [3], 0.2 °C in assay [4] and 0.4 °C in assay [9].

`COc1cc2c(cc1OCc1ccccc1)N=C[C@@H]1CCCN1C2=O`: the 50% inhibitory concentration (IC50) in [7] is 370 nM; in assay [2], 1000 nM; in [8], 3000 nM. The ΔTm turned out to be 0.2 °C in assay [3], 0.4 °C in assay [4] and 0.4 °C in assay [9].

Consider `COc1cc2c(cc1O)C(=O)N1CCC[C@H]1C=N2`, for which the IC50 came out at 2700 nM in [7], 200 nM in assay [2] and 2700 nM in assay [8]. The ΔTm in [3] was found to be 0.3 °C; in assay [4], 0.5 °C; in [9], 0.6 °C.

As for `C/C=C1\C[C@H]2C=Nc3cc(O)c(OC)cc3C(=O)N2C1`, the half-inhibitory concentration (IC50) in [7] stood at 1.8 nM; in assay [2], 0.13 nM; in assay [8] it was 3.7 nM. Also, the thermal shift (ΔTm) amounted to 1 °C in assay [3], 2.4 °C in [4] and 2.6 °C in [9].

As for `O=C1c2ccccc2N=C[C@@H]2CCCN12`, the half-inhibitory concentration (IC50) in [7] was 38000 nM; in assay [2], 42000 nM; in [8], > 100000 nM. Further, the ΔTm in [3] is 0.3 °C; in assay [4], 0.4 °C; in assay [9], 0.6 °C.

For `O=C1c2cc3c(cc2N=C[C@@H]2CCCN12)OCCO3`, the IC50 in assay [7] was determined as 3400 nM; in assay [2] it was 460 nM; in assay [8], 2700 nM. Also, the ΔTm stood at 0.1 °C in [3], 0.3 °C in [4] and 0.5 °C in assay [9].

For `CO[C@H]1Nc2ncccc2C(=O)N2CCC[C@@H]12`, the IC50 was > 50000 nM in assay [1], 43000 nM in assay [2] and 13000 nM in assay [5]. Also, the results for the ΔTm in assay [3], in assay [4] and in assay [6] were 0.3 °C, 0.5 °C and 0.5 °C, respectively.

In the case of `CO[C@@H]1Nc2ncccc2C(=O)N2CCC[C@@H]12`, the IC50 in assay [1] was > 50000 nM; in [2], 43000 nM; in assay [5] it was 13000 nM. Further, the ΔTm in [3] was 0.3 °C; in assay [4] it was 0.5 °C; in assay [6], 0.5 °C.

On to `COC1Nc2c(ccc(C)c2O)C(=O)N2C=C(/C=C/C(N)=O)C[C@@H]12` (some centres undefined), for which the IC50 in [1] is 2.8 nM; in [2], 320 nM; in assay [5] it was 22 nM. Further, the ΔTm was found to be 9.4 °C in [3], 11.2 °C in assay [4] and 13 °C in assay [9].

For the molecule `COc1cc2c(cc1O)N=C[C@@H]1CCCN1C2=O`, the IC50 worked out at 330 nM in assay [7] and 100 nM in [2]. Further, the ΔTm in assay [3] was 0.3 °C; in [4] it was 0.5 °C.

Regarding `CCCCOC1CC[C@H]2C=Nc3cc(O)c(OC)cc3C(=O)N12` (some centres undefined), the figures for the 50% inhibitory concentration (IC50) in assay [7], in assay [2] and in [8] were 1300 nM, 430 nM and 2700 nM, respectively. Moreover, the figures for the ΔTm in assay [3], in assay [4] and in assay [9] were 0.5 °C, 0.6 °C and 0.8 °C, respectively.
